Assay results taken from ChEMBL document CHEMBL3813631, “Design, synthesis, and pharmacological evaluation of JDTic analogs to examine the significance of replacement of the 3-hydroxyphenyl group with pyridine or thiophene bioisosteres” (Bioorg Med Chem, 2016).
Activity calls are given as the source filed them. No cut-off for these calls is given here.

Columns and labels:
[1] = biological target: Delta-type opioid receptor (Homo sapiens) (UniProt P41143); assay: Intrinsic activity at human delta opioid receptor expressed in CHO cell membrane assessed as increase in [35S]GTPgammaS binding at 10 uM after 1 hr by scintillation counting method; format: functional, cell membranes
Sequence of Delta-type opioid receptor (Homo sapiens) (P41143 whole entry): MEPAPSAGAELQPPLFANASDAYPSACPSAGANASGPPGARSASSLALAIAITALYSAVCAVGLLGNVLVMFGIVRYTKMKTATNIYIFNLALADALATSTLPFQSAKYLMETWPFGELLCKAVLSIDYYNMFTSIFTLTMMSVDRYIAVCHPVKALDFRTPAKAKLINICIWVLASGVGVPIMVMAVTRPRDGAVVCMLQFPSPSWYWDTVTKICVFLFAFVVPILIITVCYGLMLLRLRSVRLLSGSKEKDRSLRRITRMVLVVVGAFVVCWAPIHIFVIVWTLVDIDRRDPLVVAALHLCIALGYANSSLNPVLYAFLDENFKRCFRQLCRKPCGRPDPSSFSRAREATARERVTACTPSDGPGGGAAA

[2] = biological target: Kappa-type opioid receptor (Homo sapiens) (UniProt P41145); assay: Intrinsic activity at human kappa opioid receptor expressed in CHO cell membrane assessed as increase in [35S]GTPgammaS binding at 10 uM after 1 hr by scintillation counting method; format: functional, cell membranes
Sequence of Kappa-type opioid receptor (Homo sapiens) (P41145 whole entry): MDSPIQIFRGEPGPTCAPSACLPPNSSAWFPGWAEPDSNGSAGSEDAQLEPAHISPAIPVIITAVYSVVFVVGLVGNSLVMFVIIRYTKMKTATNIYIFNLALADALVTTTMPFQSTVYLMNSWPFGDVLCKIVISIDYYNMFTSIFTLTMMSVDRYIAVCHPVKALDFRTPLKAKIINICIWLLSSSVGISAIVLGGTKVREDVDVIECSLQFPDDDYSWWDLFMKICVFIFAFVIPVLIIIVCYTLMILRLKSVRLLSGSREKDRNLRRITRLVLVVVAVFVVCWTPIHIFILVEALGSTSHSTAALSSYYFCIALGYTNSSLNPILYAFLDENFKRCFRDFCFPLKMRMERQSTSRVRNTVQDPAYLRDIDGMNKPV

[3] = biological target: Kappa-type opioid receptor (Homo sapiens) (UniProt P41145); assay: Antagonist activity at human kappa opioid receptor expressed in CHO cell membrane assessed as inhibition of U69,593-induced [35S]GTPgammaS binding after 1 hr by scintillation counting method; format: functional, cell membranes
In short: (§1)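 Antagonist Ke values were obtained from [35S]GTPγS binding at each opioid receptor. Each value is the mean ± SEM of at least three independent experiments, and each experiment was run in duplicate.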

CHO [4] = assay: Selectivity ratio of Ke for human mu opioid receptor expressed in CHO cell membrane to Ke for human kappa opioid receptor expressed in CHO cell membrane; format: cell-based
[5] = biological target: Mu-type opioid receptor (Homo sapiens) (UniProt P35372); assay: Intrinsic activity at human mu opioid receptor expressed in CHO cell membrane assessed as increase in [35S]GTPgammaS binding at 10 uM after 1 hr by scintillation counting method; format: functional, cell membranes
Sequence of Mu-type opioid receptor (Homo sapiens) (P35372 whole entry): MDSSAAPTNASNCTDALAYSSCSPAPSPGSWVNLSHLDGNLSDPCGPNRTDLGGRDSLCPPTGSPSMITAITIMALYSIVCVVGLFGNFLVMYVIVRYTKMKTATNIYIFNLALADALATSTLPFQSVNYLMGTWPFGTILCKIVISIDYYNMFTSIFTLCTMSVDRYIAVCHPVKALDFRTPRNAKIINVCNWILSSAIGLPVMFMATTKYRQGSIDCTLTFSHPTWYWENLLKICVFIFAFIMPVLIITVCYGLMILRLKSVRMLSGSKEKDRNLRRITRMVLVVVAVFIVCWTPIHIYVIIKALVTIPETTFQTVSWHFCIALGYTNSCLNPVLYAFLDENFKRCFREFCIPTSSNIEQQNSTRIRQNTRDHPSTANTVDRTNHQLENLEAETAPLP

CHO [6] = assay: Selectivity ratio of Ke for human delta opioid receptor expressed in CHO cell membrane to Ke for human kappa opioid receptor expressed in CHO cell membrane; format: cell-based
[7] = biological target: Delta-type opioid receptor (Homo sapiens) (UniProt P41143); assay: Antagonist activity at human delta opioid receptor expressed in CHO cell membrane assessed as inhibition of DPDPE-induced [35S]GTPgammaS binding after 1 hr by scintillation counting method; format: functional, cell membranes; in short: as §1
[8] = biological target: Mu-type opioid receptor (Homo sapiens) (UniProt P35372); assay: Antagonist activity at human mu opioid receptor expressed in CHO cell membrane assessed as inhibition of DAMGO-induced [35S]GTPgammaS binding after 1 hr by scintillation counting method; format: functional, cell membranes; in short: as §1

Compound	Intrinsic activity [1]	Intrinsic activity [2]	Ke [3] [nM]	Ratio Ke (CHO [4])	Intrinsic activity [5]	Ratio Ke (CHO [6])	Ke [7] [nM]	Ke [8] [nM]
CC(C)[C@@H](CN1CCC(c2ccncc2)CC1)NC(=O)[C@H]1Cc2ccc(O)cc2CN1	inactive	inactive	0.51	112	inactive	1350	–	–
CC(C)[C@@H](CN1CCC(C)(c2cccnc2)CC1)NC(=O)[C@H]1Cc2ccc(O)cc2CN1	inactive	inactive	0.18	273	inactive	> 16700	–	–
CC(C)[C@@H](CN1CCC(c2cccnc2)CC1)NC(=O)[C@H]1Cc2ccc(O)cc2CN1	inactive	inactive	0.51	89	inactive	2240	–	–
CC(C)[C@@H](CN1CCC(C)(c2ccncc2)CC1)NC(=O)[C@H]1Cc2ccc(O)cc2CN1	inactive	inactive	1.75	88	inactive	1430	–	–
CC(C)[C@@H](CN1CCC(c2ccccn2)CC1)NC(=O)[C@H]1Cc2ccc(O)cc2CN1	inactive	inactive	0.43	33	inactive	1370	–	–
CC(C)[C@@H](CN1CCC(c2ccsc2)CC1)NC(=O)[C@H]1Cc2ccc(O)cc2CN1	inactive	inactive	0.12	33	inactive	983	118	3.93
CC(C)[C@@H](CN1CCC(c2ccccc2)CC1)NC(=O)[C@H]1Cc2ccc(O)cc2CN1	–	–	–	77	–	5510	–	–
